Rev-erbA mod = modulators of Rev-erb alpha DNA binding, primary screen, biochemical, FITC-DNA, fluorescence polarization, uHTS | AID 1259318, 2017 | 0.79% of 370,000 active | Rev-erbα–FITC-DNA binding, 90 min | activity, % at 10 µM | Nuclear receptor subfamily 1 group D member 1 (Homo sapiens), P20393;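 active = activity above about 14%, limit read from the data; passing the limit was not always enough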;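 also: 0% = DMSO wells with 35 nM protein and 100% = DMSO wells with 750 nM protein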
Target sequence (P20393 whole entry, looked up): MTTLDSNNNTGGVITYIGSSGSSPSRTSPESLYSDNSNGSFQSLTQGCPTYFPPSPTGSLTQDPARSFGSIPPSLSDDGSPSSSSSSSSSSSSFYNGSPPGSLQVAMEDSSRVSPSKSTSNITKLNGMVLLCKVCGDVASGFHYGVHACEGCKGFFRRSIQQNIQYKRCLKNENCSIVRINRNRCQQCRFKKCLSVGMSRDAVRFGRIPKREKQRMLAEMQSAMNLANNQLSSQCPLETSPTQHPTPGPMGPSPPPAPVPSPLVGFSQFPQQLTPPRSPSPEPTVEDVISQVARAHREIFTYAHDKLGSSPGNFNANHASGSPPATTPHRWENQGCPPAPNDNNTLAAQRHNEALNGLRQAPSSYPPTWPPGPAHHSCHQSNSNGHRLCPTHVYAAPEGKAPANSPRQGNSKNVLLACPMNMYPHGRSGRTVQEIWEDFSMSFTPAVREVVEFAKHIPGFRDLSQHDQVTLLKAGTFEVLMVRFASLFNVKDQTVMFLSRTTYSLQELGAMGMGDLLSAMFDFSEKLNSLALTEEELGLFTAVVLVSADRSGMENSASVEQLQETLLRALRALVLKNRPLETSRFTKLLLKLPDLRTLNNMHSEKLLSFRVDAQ
NR2E3 ag-1 = inhibitors of NR2E3-RetCOR corepressor binding, primary screen, NR2E3 agonist project, biochemical, TR-FRET, GST-NR2E3, biotin-RetCOR. 0.12% of 320,000 active. inhibition of corepressor binding, % at 4.78 µM. 1536-well. Photoreceptor-specific nuclear receptor (Homo sapiens), Q9Y5X4;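 active = percent inhibition above the cutoff of mean plus 3 SD of all tested compounds, set per screening campaign, cut at about 20% in these data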;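 also: 0% = DMSO wells and 100% = biotin wells as full block of FRET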
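Format: 1536-well format; test system: GST-NR2E3 and biotin-RetCOR proteins; read-out basis: percent inhibition of TR-FRET ratio; timing: 5 h incubation at 4 °C; detection: time-resolved FRET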
NR2E3 ag-2 = NR2E3 agonists in two-hybrid cells, primary screen, cell-based, luminescence, CHO-S, Gal4-NCOR/VP16-NR2E3; 0.35% of 360,000 active; inhibition of corepressor binding, % at 3.98 µM; luciferase; Photoreceptor-specific nuclear receptor (Homo sapiens), Q9Y5X4;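 active = inhibition above the mean of all tested compounds plus 3 SD, cut at about 70% in these data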;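 also: 0% = DMSO with NR2E3 transfected cells and 100% = cells lacking NR2E3 construct; higher means lower luciferase signal from less NR2E3 corepressor binding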
PG9 binder = binders of HIV-1 gp120 antibody PG9, primary screen, biochemical, TR-FRET; inhibition, % at 6.7 µM; TR-FRET gp120-PG9 antibody binding; AID 624416, 2012; 0.43% of 360,000 active; in the data active = inhibition above about 8.5%
Rev-erbA confirm = modulators of Rev-erb alpha DNA binding, confirmation, biochemical, FITC-DNA, fluorescence polarization, single point | 90 min | AID 1259319, 2017 | activation, % at 25 µM | shares compounds with Rev-erbA mod | 61% of 3,000 active;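 active = activation at or above a set limit, or at least 3 SD above the negative control mean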;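 also: 0% = 35 nM protein with DMSO and 100% = 750 nM protein high control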
RORg counter = modulation of RORgamma DNA binding, dose response, counter-screen for Rev-erb alpha modulator project, biochemical, fluorescence polarization, FITC-DNA | shares compounds with Rev-erbA mod | purified RORgamma protein-FITC-DNA binding | IC50, µM | 8% of 910 active | AID 1259320, 2017;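 active = Compounds whose fitted half-maximal concentration for disrupting protein-DNA binding is below 10 micromolar; the record names Rev-erb in its text, so the target is in doubt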
Starred values were filed as active, the others as inactive; i = inactive; / = no result shown. In the library only some 1.5% were active in any assay of this set; here they are far more common.

SMILES	Rev-erbA mod	NR2E3 ag-1	NR2E3 ag-2	PG9 binder	Rev-erbA confirm	others
C#CCCCN([C@@H](CC(C)C)C(=O)OC)S(=O)(=O)c1ccc(F)cc1Br	3	/	/	/	/
Clc1ccccc1-c1nn2c(-c3cc(-c4ccccc4)n[nH]3)nnc2s1	30*	/	/	/	44*	RORg counter=>40
O=c1cc(-c2ccccc2)[nH]n1-c1ccccc1	-1	/	-21	-2	/
Cc1ccc(NC(=O)c2sc(Cl)nc2-c2ccccc2)cc1C	53*	-1	-18	3	38*	RORg counter=>40
COc1ccc(-n2c(-c3ccc(Cl)cc3)c[n+]3c2CCc2ccccc2-3)cc1	2	3	-2	-3	/
C=CCN(Cc1ccccc1)C(C#CC(=C)C)Cc1ccccc1 (stereo not given)	1	/	/	/	/
CCCCCc1ccc(NC(=O)O[C@@H]2CC[C@@]34CCCN3C(=O)CCC[C@H]4C2)cc1	0	/	/	/	/
COc1cc2c(c(OC)c1OC)[C@@]1(c3ccccc3)CCCCC[C@H]1[C@@H]2NC(=O)C(F)(F)F	13*	/	/	-2	6
COc1cc2oc(=O)c3c(c2cc1OCC(=O)c1c(C)n(C)c2ccccc12)CCCC3	36*	-4	-3	-1	-12
Fc1ccc(-c2nc3ccc(Br)cn3c2Cc2ccccc2)cc1	20*	/	-4	3	13*
CCCCOc1ccc(C(=O)NC2CCCCN(CC)C2=O)cc1 (stereo not given)	-2	/	/	/	/
COC(=O)c1sc2nc3c(cc2c1N)C(=O)CC(C)(C)C3	70*	5	-5	-2	44*	RORg counter=>40
Cc1cc(N(CCO)CCO)ccc1N=Nc1cc(F)ccc1F	54*	-1	-53	-1	29*
Nc1nc2c(C(=O)N3CCCC3)nnn2c2ccccc12	-7	/	/	2	/
COc1ccc(-c2nc(C#N)c(N3CCN(c4ccccc4)CC3)o2)cc1	3	5	-9	-1	/
O=c1cc(N2CCN(c3ccnc4cc(Cl)ccc34)CC2)[nH]c(=O)n1C1CCCCC1	1	/	/	/	/
COc1ccc(OC)c(NC(=O)c2cc3oc4ccccc4c3cc2O)c1	41*	2	2	1	15
CC(=O)c1ccc(N2CCN(C(=O)CCCn3c(=S)[nH]c4cc5c(cc4c3=O)OCO5)CC2)cc1	25*	-2	-15	-2	17
O=C(Nc1ccc(F)cc1F)C1CCN(c2ncnc3c2sc2cccc(F)c23)CC1	33*	-2	-83	0	27*
CCCCCCNC(=O)OC12CN(C(=O)OC(C)C)N(C(=O)OC(C)C)CC1(O)CN(S(=O)(=O)c1ccc(C)cc1)C2 (stereo not given)	15*	/	26	0	0
C[C@@H]1CCCN1c1ccc2c(c1)OCCCN(C1CC1)S2(=O)=O	3	/	/	/	/
C=CCN1[C@H](CO)[C@H](c2ccccc2)[C@@H]1C#N	-1	/	/	/	/
O=c1c2ccccc2nc2sc(Nc3cccc(Cl)c3)nn12	127*	1	-28	7	88*	RORg counter=>40
COc1ccc(OC)c(S(=O)(=O)N2CCCCC2C(=O)N2CCN(c3ccc(F)cc3)CC2)c1 (stereo not given)	-5	/	/	/	/
CCOC(=O)[C@@]12CCCC3=C1N(CCC3)C(=O)[C@H]2CC(=O)N1CCC(c2ccccc2)CC1	4	/	/	/	/
CCOC(=O)c1sc(=NC(=O)c2ccc(OC(C)C)cc2)n(C)c1C	44*	-1	-30	0	38*	RORg counter=4.4*

High-throughput results as filed in PubChem BioAssay.
